Source: PubChem (The Scripps Research Institute Molecular Screening Center)
Sampled rows, rich in hits. Any-hit rate of the full collection: about 3.9%.
TAAR1 agonist = human TAAR1 agonists, primary screen, Fluo-8 calcium fluorescence, CHO RD-HGA16 cells. Trace amine-associated receptor 1 (Homo sapiens), Q96RJ0. vehicle wells 0%, saturating PEA agonist 100%. activation, % at 3 µM. hit rate 0.99% among 360,000;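 active = activation above the mean activation of all test compounds in the run plus 3 SD, cut at about 38% in these data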
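System: CHO-derived RD-HGA16 cells with stable Gα16 and human TAAR1. Times: 17-24 h plating, Fluo-8 75 min 37 °C, 30 min RT. Measured by: calcium-sensitive Fluo-8 signal, excitation 470-495, emission 515-575 nm. Read-out basis: % activation relative to PEA EC100 response. Control set: DMSO and PEA EC100. Repeats: no replicates (n 1).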
TAAR1 antagonist = human TAAR1 antagonists, primary screen, Fluo-8 calcium fluorescence, CHO RD-HGA16 cells; antagonist; hit rate 1.5% among 360,000; AID 624466, 2012; inhibition, % at 3 µM; Trace amine-associated receptor 1 (Homo sapiens), Q96RJ0;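 active = inhibition above a per-plate cutoff, the mean inhibition of test compounds on that plate plus 3 SD, cut at about 49% in these data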;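 also: 0% = DMSO plus EC80 beta-PEA response and 100% = DMSO alone without agonist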
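System: CHO RD-HGA16 cells bearing hTAAR1. Reagent: EC80 β-phenethylamine stimulus. Schedule: seeding 17-24 h prior, 75-min 37 °C, 30-min RT dye loading. Signal: Fluo-8 intracellular calcium dye fluorescence, real-time kinetic reads. Read-out: % inhibition from peak post-agonist over basal fluorescence ratio. Benchmarks: vehicle wells and EC80 agonist wells. Replicates: n of 1.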
m5-HT2A agonist = mouse Htr2a agonists via beta-arrestin recruitment, primary screen, cell-based, luminescence. 5-hydroxytryptamine receptor 2A (Mus musculus), P35363. CHO-K1 mHTR2A beta-arrestin complementation; percent of 30 µM serotonin response. activation, % at 7.6 µM. hit rate 0.66% among 360,000;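 active = activation above a run cutoff, the mean activation of all tested compounds plus 3 SD, cut at about 14% in these data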;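 also: 0% = plate median of compound wells and 100% = 30 µM serotonin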
Target sequence (P35363 whole entry, looked up): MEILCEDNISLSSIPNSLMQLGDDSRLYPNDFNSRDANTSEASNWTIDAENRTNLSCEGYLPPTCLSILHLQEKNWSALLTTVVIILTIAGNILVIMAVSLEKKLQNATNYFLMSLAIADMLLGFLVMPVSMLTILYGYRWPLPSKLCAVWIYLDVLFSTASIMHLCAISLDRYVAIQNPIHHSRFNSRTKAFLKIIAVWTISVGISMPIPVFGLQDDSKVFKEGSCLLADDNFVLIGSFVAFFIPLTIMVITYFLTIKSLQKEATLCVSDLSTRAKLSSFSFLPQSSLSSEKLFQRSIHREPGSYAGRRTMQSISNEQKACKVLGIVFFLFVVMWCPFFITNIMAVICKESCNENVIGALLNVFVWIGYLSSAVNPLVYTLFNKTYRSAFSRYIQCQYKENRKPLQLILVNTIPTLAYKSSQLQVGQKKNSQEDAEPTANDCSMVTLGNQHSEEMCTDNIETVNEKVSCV
M1 PAM = human M1 muscarinic receptor positive allosteric modulators, primary screen, CHO-K1 cells, Fluo-8 calcium fluorescence, 1536-well | Muscarinic acetylcholine receptor M1 (Homo sapiens), P11229 | CHO-K1 hM1, ACh EC20; 0% = ACh EC20, 100% = maximal ACh | activation, % at 3 µM | hit rate 0.088% among 360,000 | AID 588819, 2011; in the data active = activation above about 19%, passing the limit was not always enough
M1 antag = human M1 muscarinic receptor antagonists, primary screen, CHO-K1 cells, Fluo-8 calcium fluorescence, 1536-well. Muscarinic acetylcholine receptor M1 (Homo sapiens), P11229. CHO-K1 hM1, ACh EC80 antagonist. inhibition, % at 3 µM. hit rate 1.3% among 360,000. AID 588852, 2011;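 active = percent inhibition above its own plate's cutoff, namely the mean of that plate's compound wells plus 3 SD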;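 also: peak over basal fluorescence ratio during 140 s after agonist addition; 0% = ACh EC80 plus DMSO and 100% = DMSO alone without agonist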
CHRM1 agonist = human M1 muscarinic receptor agonists, primary screen, Fluo-8 calcium fluorescence, CHO-K1 cells, HTS; CHO-K1 hM1, agonist mode; 0% DMSO, 100% acetylcholine EC100; hit rate 0.33% among 360,000; activation, % at 3 µM; Muscarinic acetylcholine receptor M1 (Homo sapiens), P11229; AID 588814, 2011;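 active = activation above the run's mean compound activation plus 3 SD, cut at about 16% in these data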;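 also: peak over basal fluorescence ratio within a 140 s kinetic read after compound addition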
TAAR1 nonsel count = nonselective antagonists in TAAR1 counter-screen cells, counter-screen for hTAAR1 antagonist project, cell-based, fluorescence, calcium. inhibition, % at 3 µM. hit rate 77% among 2,400. counterscreen cell line, antagonist mode. AID 651780, 2012. shares compounds with TAAR1 antagonist; in the data active = inhibition above about 22%;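 also: CHO-Ga16 host cells stimulated with ATP at an EC80 level; 0% = agonist EC80 plus vehicle and 100% = vehicle without agonist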
TAAR1 antag conf = human TAAR1 antagonists, retest of hits, confirmation, cell-based, fluorescence. shares compounds with TAAR1 antagonist. TAAR1-expressing cells, fluorescence antagonist read-out. inhibition, % at 3 µM. hit rate 40% among 2,400. AID 651785, 2012; in the data active = inhibition above about 49%;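 also: CHO-Ga16 host cells challenged with agonist PEA near its EC80; 0% = agonist at EC80 plus vehicle and 100% = vehicle with no agonist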
Ga16 nonsel ag = calcium activation in Ga16-expressing cells, counter-screen for TAAR1 antagonist project, cell-based, fluorescence | hit rate 18% among 2,400 | agonist counterscreen | shares compounds with TAAR1 antagonist | activation, % at 3 µM | AID 651953, 2012; in the data active = activation above about 12%;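 also: 0% = vehicle wells and 100% = saturating stimulus response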
TAAR1 ag counter = TAAR1 activation by candidate antagonists – cell-based, fluorescence, counter-screen for TAAR1 antagonist project | shares compounds with TAAR1 antagonist | hTAAR1 cell line, agonist mode | activation, % at 3 µM | hit rate 2% among 2,400 | AID 651955, 2012; in the data active = activation above about 37%;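 also: CHO cells stably expressing TAAR1 with calcium dye readout; 0% = DMSO vehicle and 100% = full agonist response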
Starred values were filed as active, the others as inactive; . = no result given.

SMILES | TAAR1 agonist | TAAR1 antagonist | m5-HT2A agonist | M1 PAM | M1 antag | CHRM1 agonist | TAAR1 nonsel count | TAAR1 antag conf | Ga16 nonsel ag | TAAR1 ag counter
Cc1cccc(-c2cc(C(=O)Nc3cccnc3)c3ccccc3n2)c1 | 1 | 58* | -4 | -6 | 17 | -3 | 17 | 28 | 5 | 3
CC(=O)c1ccccc1OCC(=O)Nc1cccc(S(=O)(=O)N2CCCC2)c1 | 7 | 10 | 1 | 6 | -9 | -2 | . | . | . | .
CCC1CN(C(=O)N2CCC(C(=O)NCCc3ccccc3OC)CC2)c2ccccc2O1 (configuration not stated) | 13 | 75* | 3 | -10 | 19 | 3 | 29* | 54* | 11 | 15
COc1ccc(CNC(=O)C(C)N(Cc2ccco2)C(=O)c2snc(C(N)=O)c2N)cc1 (configuration not stated) | 1 | 8 | 0 | -5 | -11 | -3 | . | . | . | .
O=C(Nc1cccc([N+](=O)[O-])c1)c1ccc([N+](=O)[O-])o1 | 7 | -3 | -5 | 3 | -5 | 4 | . | . | . | .
CCOC(=O)C1=NN(C(=O)Cc2ccccc2)C(O)(c2ccc(Cl)cc2)C1 (configuration not stated) | 11 | -24 | 0 | 7 | -11 | -5 | . | . | . | .
Nc1[nH]c(C(=O)c2ccccc2)c(-c2ccccc2Br)c1C(=O)c1cccs1 | -1 | 17 | . | . | . | . | . | . | . | .
COc1ccccc1/C=C/C(=O)NC(=S)NCC1CCCO1 (configuration not stated) | 6 | 74* | 4 | -12 | 35* | -3 | 27* | 52* | 5 | 7
Cc1cc(NC(=O)c2ccc3c(c2)OCCO3)ccc1NC(=O)c1cc2ccccc2o1 | 23 | 85* | 1 | -6 | 17 | 2 | 38* | 73* | 9 | 24
CCC[C@@H](NS(=O)(=O)c1ccc(C)cc1)C(=O)Oc1ccc2c3c(c(=O)oc2c1)CCC3 | 8 | 90* | 10 | -25 | 38* | 2 | 47* | 70* | 11 | 10
CCCCc1nc(NCCNC(=O)c2ccccc2)c(C#N)c2c1CSC(C)(C)C2 | 15 | 68* | -2 | -5 | 2 | 0 | 30* | 52* | 7 | 6
C=CCOC(=O)C1=C(C)NC(SCC(=O)Nc2nccs2)=C(C#N)C1c1ccc(Cl)cc1 (configuration not stated) | 8 | 30 | -7 | 3 | -13 | -2 | . | . | . | .
CC(=O)c1ccc(-c2cccc(-c3nc4ccccn4c3NC3CCCCC3)c2)cc1 | 12 | 59* | -12 | -10 | 26 | -4 | 23* | 46 | 4 | 6
O=[N+]([O-])c1ccccc1S(=O)(=O)Nc1cccnc1 | 0 | -32 | -3 | 1 | -7 | -3 | . | . | . | .
Cc1csc2nc(CSc3nncn3-c3ccccc3)c(Br)n12 | 4 | -5 | -6 | 5 | -8 | -4 | . | . | . | .
NC(=O)c1ccc[n+](CC(=O)c2ccc(F)cc2)c1 | 0 | -9 | -5 | 3 | -11 | -4 | . | . | . | .
O=C(CN1C(=O)c2cccnc2Oc2ccc(Cl)cc21)NCCCc1ccccc1 | 8 | 84* | 12 | -9 | 30* | 2 | 32* | 56* | 9 | 9
CC(C)(C)N(Cc1ccccc1)C(=O)COC(=O)CSc1ccc([N+](=O)[O-])cc1 | 6 | 67* | -4 | 2 | 7 | -3 | 31* | 27 | 6 | 5
Cc1cccc(-c2cc(C(=O)Nc3c(C)n(C)n(-c4ccccc4)c3=O)c3ccccc3n2)c1 | 9 | 70* | 4 | 0 | 2 | -1 | 31* | 47 | 7 | 6
COc1ccc(N(CC(=O)NCCSCc2ccc(C)cc2)S(=O)(=O)c2ccccc2)cc1 | 6 | 69* | -10 | 3 | -7 | -3 | 37* | 56* | 7 | 3
Cc1nn(CCO)c(N)c1C1(O)C(=O)Nc2c(Cl)cc(Cl)cc21 (configuration not stated) | 5 | 0 | -1 | 2 | 0 | -2 | . | . | . | .
O=C(N=Nc1c(O)[nH]c2ccccc12)c1cc(-c2ccc(F)cc2)n[nH]1 | 4 | 65* | -1 | 4 | 4 | -5 | 14 | 15 | 2 | 0
O=C(COC(=O)c1ccccc1NCCO)NCCc1ccccc1 | 11 | -11 | 1 | 9 | -9 | -1 | . | . | . | .
O=C(Nc1c(F)cccc1F)c1cnc(N2CCN(c3ccccn3)CC2)c2ccccc12 | 14 | 63* | 0 | -5 | 21 | -1 | 35* | 60* | 7 | 5
CCOC(=O)Nc1ccc2c(c1)N(C(=O)CCN1CCOCC1)c1ccccc1S2 | 6 | -15 | -1 | -16 | 17 | -9 | . | . | . | .
O=C(NCCn1cc(SCc2ccccc2)c2ccccc21)c1c(F)cccc1F | 2 | 85* | -12 | -14 | 20 | -4 | 32* | 47 | 4 | -1
CCc1nc(SCc2ccc(OCC(C)C)cc2)n[nH]1 | 0 | -31 | 0 | -3 | 4 | 2 | . | . | . | .
COc1ccc(S(=O)(=O)Nc2c(NC3CCCCC3)c3ccccc3oc2=O)cc1OC | 13 | 51* | 3 | -9 | 16 | 0 | 12 | 32 | 8 | 13
O=C(O)c1ccc(S(=O)(=O)c2ccc([N+](=O)[O-])cc2[N+](=O)[O-])cc1 | 2 | -3 | 4 | 17 | -6 | 0 | . | . | . | .
O=C(Cc1ccccc1)NCCc1cccc(Cl)c1 | 8 | -3 | 0 | 7 | -9 | -7 | . | . | . | .
